Assay results pooled from the literature.
Target: SRSF protein kinase 1 (SRPK1, Homo sapiens, UniProt Q96SB4)

SMILES | test | setting | remaining binding [%]
O=C(c1ccc(Nc2ncc(Cl)c(-c3ccc(Cl)s3)n2)cc1)N1CCC(N2CCCC2)CC1 | binding, competition with immobilised ligand | 1 µM | 93
O=C(Nc1c[nH]nc1C(=O)NC1CCNCC1)c1cc(F)cc(F)c1 | binding, competition with immobilised ligand | 1 µM | 100
COc1cnc(Nc2cccc(S(N)(=O)=O)c2)nc1N1CCN(c2ccccc2)CC1 | binding, competition with immobilised ligand | 1 µM | 65
Cc1noc([C@H]2C[C@@H](c3ccc(C(F)(F)F)cc3)CN(C(=O)N3CCS(=O)(=O)C3)C2)n1 | cell-free assay, competition with immobilised ligand | 1 µM | 100
O=C(NCCCN1CCOCC1)c1ccc(Nc2ncc(Cl)c(-c3ccc(Cl)s3)n2)cc1 | binding, competition with immobilised ligand | 1 µM | 97
FC(F)(F)Oc1cccc(-c2cnc3ccc(-c4ccncc4)nn23)c1 | binding, competition with immobilised ligand | 5 µM | 70
C=CC(=O)N1CCC(C(=O)NCC(=O)N2CCN(c3nc(-c4cnc(N)nc4C(F)F)nc(N4CCOCC4)n3)CC2)CC1 | binding, competition with immobilised ligand | 1 µM | 75
CN(C)C(=O)Cn1cc(-c2nc([C@@](C)(c3ccc(-c4cnc(N)nc4)cc3)C3CC3)no2)cn1 | cell-free assay, competition with immobilised ligand | 1 µM | 100
COc1ccnn2ncc(-c3ccnc(N(C)C)n3)c12 | binding | 1 µM | 85
COCCOc1nc(-c2ccc(Cl)nc2)nc2c1CN(C(=O)c1ncn3ccccc13)CC2 | cell-free assay, competition with immobilised ligand | 0.1 µM | 86
CN(C)c1ncc(F)c(-c2cnn3ncccc23)n1 | binding | 1 µM | 95
O=C(NCCCN1CCOCC1)c1ccc(Nc2nccc(-c3cc4ccccc4s3)n2)cc1 | binding, competition with immobilised ligand | 1 µM | 100
CN(C)c1nccc(-c2cnn3ncccc23)n1 | binding | 1 µM | 100
O=C(O)[C@H]1[C@H](Cn2nnc3ccccc3c2=O)CC[C@@H]1C(=O)c1ccc(OCCC2CCOCC2)cc1 | cell-free assay, competition with immobilised ligand | 1 µM | 79
C[C@@H](c1ccc(-n2cnc3c(N)ncnc32)cc1)N1CCc2nn(C)c(Cc3ccccc3)c2C1=O | binding, competition with immobilised ligand | 0.1 µM | 100
CN(C)c1nccc(-c2cnc3ncccn23)n1 | binding | 1 µM | 82
O=C(Nc1cccnn1)N1CC(C/C=C/c2cncc(Oc3ccc(C(F)(F)F)cn3)n2)C1 | cell-free assay, competition with immobilised ligand | 1 µM | 82
N[C@H]1CCN(c2nccc(-c3cnn4ncccc34)n2)C1 | binding | 1 µM | 84
N#Cc1ccc(Nc2ccc3[nH]c(=O)[nH]c3c2)c(Cl)c1 | cell-free assay, competition with immobilised ligand | 1 µM | 95
CNC(=O)[C@@H]1CC[C@@H](n2c(-c3ccc4cnccc4c3)nc3ccc(C(=O)NCc4cccc(C(N)=O)c4)cc32)C1 | binding, competition with immobilised ligand | 1 µM | 79
CN(c1nccc(-c2cnn3ncccc23)n1)C1CC1 | binding | 1 µM | 88
